Columns and labels:
Cannabinoid receptor 2 [1] = biological target: T1, Cannabinoid receptor 2 (Homo sapiens, UniProt P34972); assay: Antagonist activity at human CB2-receptor expressed in CHO-K1 cells coexpressing G-alpha16 at 10 uM pre-incubated for 10 mins and later treated with 100 nM CB-receptor agonist, CP55940 by Fluo-4-AM dye based calcium mobilization assay; format: functional, cell-based
Method in brief: (§1)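 CHO-K1 cells stably co-expressing Gα16 and human CB1 or CB2, loaded with 2 μM fluo-4 AM in HBSS pH 7.4 at 37 °C for 45 min. Pre-incubated with compound for 10 min at room temperature, then CP55940 added at 100 nM. Peak calcium read over 60 s (ex 485/em 525 nm). Rimonabant positive control. Actives got eight-point curves in triplicate, sigmoidal fit for IC50.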

Cannabinoid receptor 1 [2] = biological target: T2, Cannabinoid receptor 1 (Homo sapiens, UniProt P21554); assay: Antagonist activity at human CB1-receptor expressed in CHO-K1 cells coexpressing G-alpha16 at 10 uM pre-incubated for 10 mins and later treated with 100 nM CB-receptor agonist, CP55940 by Fluo-4-AM dye based calcium mobilization assay; format: cell-based; method in brief: as §1
T2 sequence (P21554 whole entry): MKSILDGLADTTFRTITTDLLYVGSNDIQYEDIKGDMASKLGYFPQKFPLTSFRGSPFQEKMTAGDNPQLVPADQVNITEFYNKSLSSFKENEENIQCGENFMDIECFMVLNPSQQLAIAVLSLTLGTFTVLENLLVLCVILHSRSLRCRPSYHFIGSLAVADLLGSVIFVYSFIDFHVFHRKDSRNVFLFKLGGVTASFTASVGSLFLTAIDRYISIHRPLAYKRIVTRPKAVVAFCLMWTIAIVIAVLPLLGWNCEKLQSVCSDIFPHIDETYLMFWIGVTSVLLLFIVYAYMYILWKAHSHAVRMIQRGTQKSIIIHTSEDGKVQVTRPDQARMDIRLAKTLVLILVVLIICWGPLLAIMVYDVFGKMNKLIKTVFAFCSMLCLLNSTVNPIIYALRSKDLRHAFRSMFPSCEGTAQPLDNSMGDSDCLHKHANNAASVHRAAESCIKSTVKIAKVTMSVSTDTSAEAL

Cannabinoid receptor 1 [3] = biological target: T2, Cannabinoid receptor 1; assay: Agonist activity at human CB1-receptor expressed in CHO-K1 cells coexpressing G-alpha16 by Fluo-4-AM dye based calcium mobilization assay; format: cell-based
Cannabinoid receptor 2 [4] = biological target: T1, Cannabinoid receptor 2; assay: Agonist activity at human CB2-receptor expressed in CHO-K1 cells coexpressing G-alpha16 by Fluo-4-AM dye based calcium mobilization assay; format: functional, cell-based
Cannabinoid receptor 2 [5] = biological target: T1, Cannabinoid receptor 2; assay: Antagonist activity at human CB2-receptor expressed in CHO-K1 cells coexpressing G-alpha16 pre-incubated for 10 mins and later treated with 100 nM CB-receptor agonist, CP55940 by Fluo-4-AM dye based calcium mobilization assay; format: functional, cell-based; method in brief: as §1
Cannabinoid receptor 2 [6] = biological target: T1, Cannabinoid receptor 2; assay: Agonist activity at human CB2-receptor expressed in CHO-K1 cells coexpressing G-alpha16 at 10 uM by Fluo-4-AM dye based calcium mobilization assay; format: functional, cell-based
Method in brief: (§2)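 CHO-K1 cells stably co-expressing Gα16 and human CB1 or CB2, seeded 24 h. Loaded with 2 μM fluo-4 AM in HBSS (with sulfinpyrazone, pH 7.4) at 37 °C for 45 min. Compound added and calcium fluorescence recorded (ex 485/em 525 nm). CP55940 positive control, DMSO negative control. Compounds with >50% activation at 10 μM got eight-point curves in triplicate, sigmoidal fit for EC50.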

Cannabinoid receptor 1 [7] = biological target: T2, Cannabinoid receptor 1; assay: Agonist activity at human CB1-receptor expressed in CHO-K1 cells coexpressing G-alpha16 at 10 uM by Fluo-4-AM dye based calcium mobilization assay; format: cell-based; settings: cho-k1, 10 µM; method in brief: as §2
Cannabinoid receptor 1 [8] = biological target: T2, Cannabinoid receptor 1; assay: Antagonist activity at human CB1-receptor expressed in CHO-K1 cells coexpressing G-alpha16 pre-incubated for 10 mins and later treated with 100 nM CB-receptor agonist, CP55940 by Fluo-4-AM dye based calcium mobilization assay; format: cell-based; method in brief: as §1
Cannabinoid receptor 1 [9] = biological target: T2, Cannabinoid receptor 1; assay: Agonist activity at human CB1-receptor expressed in CHO-K1 cells coexpressing G-alpha16 assessed as maximum efficacy by Fluo-4-AM dye based calcium mobilization assay relative to CP55940; format: cell-based; method in brief: as §2
Cannabinoid receptor 2 [10] = biological target: T1, Cannabinoid receptor 2; assay: Agonist activity at human CB2-receptor expressed in CHO-K1 cells coexpressing G-alpha16 assessed as maximum efficacy by Fluo-4-AM dye based calcium mobilization assay relative to CP55940; format: functional, cell-based; method in brief: as §2

T1 sequence (P34972 whole entry): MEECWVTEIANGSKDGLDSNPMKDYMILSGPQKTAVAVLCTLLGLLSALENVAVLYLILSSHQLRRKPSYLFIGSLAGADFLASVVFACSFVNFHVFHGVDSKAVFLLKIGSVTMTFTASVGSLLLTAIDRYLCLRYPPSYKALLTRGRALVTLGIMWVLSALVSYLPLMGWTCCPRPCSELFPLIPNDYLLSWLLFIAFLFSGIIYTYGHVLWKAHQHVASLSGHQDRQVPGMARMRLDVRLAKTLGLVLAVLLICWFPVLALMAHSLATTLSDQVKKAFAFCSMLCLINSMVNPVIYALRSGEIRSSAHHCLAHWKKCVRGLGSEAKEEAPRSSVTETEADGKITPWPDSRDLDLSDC

| SMILES | inhibition (Cannabinoid receptor 2 [1]) [%] | inhibition at 10 µM (Cannabinoid receptor 1 [2]) [%] | EC50 (Cannabinoid receptor 1 [3]; read-out: EC50) [µM] | EC50 (Cannabinoid receptor 2 [4]; cho-k1) | IC50 (Cannabinoid receptor 2 [5]; read-out: IC50) [µM] | Activity (Cannabinoid receptor 2 [6]) [%] | Activity (Cannabinoid receptor 1 [7]) [%] | IC50 (Cannabinoid receptor 1 [8]) | Emax (Cannabinoid receptor 1 [9]) [%] | EC50 (Cannabinoid receptor 1 [3]; cho-k1) | EC50 (Cannabinoid receptor 2 [4]; read-out: EC50) [µM] | IC50 (Cannabinoid receptor 2 [5]; cho-k1) | Emax (Cannabinoid receptor 2 [10]) [%] |
| --- | --- | --- | --- | --- | --- | --- | --- | --- | --- | --- | --- | --- | --- |
| CCCCCn1cc(C(=O)NC23CC4CC(CC(C4)C2)C3)c2cnccc21 | > 50 | < 50 | 2.1 | Not Active | 0.26 | < 50 | > 50 | Not Active | 41 | – | – | – | – |
| O=C(NC12CC3CC(CC(C3)C1)C2)c1cc2cccnc2[nH]1 | < 50 | < 50 | – | – | – | > 50 | < 50 | Not Active | – | Not Active | 0.29 | Not Active | 40.7 |
| O=C(NC12CC3CC(CC(C3)C1)C2)c1c[nH]c2ncccc12 | > 50 | < 50 | – | Not Active | 6.5 | < 50 | < 50 | Not Active | – | Not Active | – | – | – |
| CCCCCn1cc(C(=O)NC23CC4CC(CC(C4)C2)C3)c2cccnc21 | < 50 | < 50 | 0.74 | – | – | > 50 | > 50 | Not Active | 39.1 | – | 0.032 | Not Active | 79.4 |
| O=C(NC12CC3CC(CC(C3)C1)C2)c1nn(CCN2CCOCC2)c2ccccc12 | < 50 | < 50 | 0.3 | – | – | > 50 | > 50 | Not Active | 109 | – | 0.058 | Not Active | 85.3 |
| O=C(NC12CC3CC(CC(C3)C1)C2)c1cc2cnccc2[nH]1 | < 50 | < 50 | – | – | – | > 50 | < 50 | Not Active | – | Not Active | 2 | Not Active | 121 |
| CCCCCn1nc(C(=O)NC23CC4CC(CC(C4)C2)C3)c2ccccc21 | < 50 | < 50 | 0.038 | – | – | > 50 | > 50 | Not Active | 99.6 | – | 0.092 | Not Active | 58.5 |
| O=C(NC12CC3CC(CC(C3)C1)C2)c1nc2ccccc2n1CCN1CCOCC1 | > 50 | < 50 | – | Not Active | 0.036 | < 50 | < 50 | Not Active | – | Not Active | – | – | – |
| O=C(NC12CC3CC(CC(C3)C1)C2)c1c[nH]c2cccnc12 | < 50 | < 50 | – | Not Active | – | < 50 | < 50 | Not Active | – | Not Active | – | Not Active | – |
| CCCCCn1c(C(=O)NC23CC4CC(CC(C4)C2)C3)nc2ccccc21 | < 50 | < 50 | – | – | – | > 50 | < 50 | Not Active | – | Not Active | 0.32 | Not Active | 62.2 |
| O=C(NC12CC3CC(CC(C3)C1)C2)c1cn(CCN2CCOCC2)c2ccncc12 | < 50 | < 50 | – | Not Active | – | < 50 | < 50 | Not Active | – | Not Active | – | Not Active | – |
